pKi: −log10 of the molar value. Active and inactive are the calls of the source. No cut-off for these calls is given here.
Columns and labels:
[1] = target: T1, Protein kinase C gamma type (Homo sapiens, UniProt P05129); assay: Displacement of [3H]PDBu form human PKCgamma in presence of phosphatidylserine
Method in brief: (§1)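 Recombinant human PKC isozyme, single isozyme per assay, with 100 μg/mL phosphatidylserine; competition of unlabeled ligand against [20-3H]PDBu binding; ID50 from least-squares sigmoidal fit, converted to Ki = ID50/(1 + L/Kd), L being free [3H]PDBu at ID50; mean ± SEM of three independent experiments.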

[2] = Membrane binding affinity to synthetic dimyristoylphosphatidylcholine/polydiacetylene vesicles assessed as increase in fluorescence chromatic response by fluorescence spectroscopy; type: physicochemical
Method in brief: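 DMPC/10,12-tricosadiynoic acid vesicles polymerized at 254 nm for 30 s, used at 0.5 mM total lipid in 50 mM Tris, pH 8; compounds in DMSO mixed with vesicles before buffer addition; fluorescence read at 485/555 nm excitation/emission, expressed as % of fully transformed red vesicles over a dose range.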

[3] = target: T2, Protein kinase C alpha type (Homo sapiens, UniProt P17252); assay: Displacement of [3H]PDBu form human PKCalpha in presence of phosphatidylserine; method in brief: as §1
[4] = target: T2, Protein kinase C alpha type; assay: Activation of GFP-tagged PKCalpha expressed in CHO cells assessed as isozyme translocation from cytosol to plasma membrane at 10 uM by confocal microscopy; type: cell-based
Method in brief: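 GFP-PKCα transiently transfected (Lipofectamine) into CHO cells grown in F12-K with 10% FBS; cells given 10 μM compound and redistribution followed over time by confocal microscopy (488 nm argon excitation), images every 30 s; kinetics of plasma-membrane translocation scored from four independent experiments.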

[5] = target: T3, Protein kinase C epsilon type (Homo sapiens, UniProt Q02156); assay: Displacement of [3H]PDBu form human PKCepsilon in presence of plasma membrane lipid mimetic mixture
T3 sequence (Q02156 whole entry): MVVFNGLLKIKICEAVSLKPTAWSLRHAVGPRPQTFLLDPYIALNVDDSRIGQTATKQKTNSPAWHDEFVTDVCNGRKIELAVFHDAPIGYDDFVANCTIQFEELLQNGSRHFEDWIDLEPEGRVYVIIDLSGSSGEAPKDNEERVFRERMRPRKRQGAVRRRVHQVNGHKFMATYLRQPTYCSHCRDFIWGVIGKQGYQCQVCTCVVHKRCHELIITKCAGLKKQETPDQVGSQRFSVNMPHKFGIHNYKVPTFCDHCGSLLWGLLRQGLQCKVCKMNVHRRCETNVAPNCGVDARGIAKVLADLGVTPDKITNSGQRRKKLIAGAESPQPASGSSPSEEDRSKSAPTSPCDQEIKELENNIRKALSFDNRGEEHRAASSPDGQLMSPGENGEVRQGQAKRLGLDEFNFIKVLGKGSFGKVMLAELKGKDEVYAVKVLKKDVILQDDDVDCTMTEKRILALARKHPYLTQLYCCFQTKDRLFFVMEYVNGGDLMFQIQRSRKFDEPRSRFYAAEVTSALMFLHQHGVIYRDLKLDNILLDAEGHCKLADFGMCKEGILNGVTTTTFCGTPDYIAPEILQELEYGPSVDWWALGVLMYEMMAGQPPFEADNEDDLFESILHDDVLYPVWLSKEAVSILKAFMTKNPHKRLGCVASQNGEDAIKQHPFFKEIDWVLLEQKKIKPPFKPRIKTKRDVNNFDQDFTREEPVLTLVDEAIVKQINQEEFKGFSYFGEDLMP
Method in brief: (§2)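 [3H]PDBu competition on individual recombinant human PKC isozymes in 100 μg/mL total lipid mimicking the plasma-membrane inner leaflet (PC/PE/PS/PI/cholesterol 12:35:22:9:21); ID50 fitted to a sigmoidal competition curve, Ki = ID50/(1 + L/Kd); three independent determinations, mean ± SEM.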

[6] = target: T1, Protein kinase C gamma type; assay: Displacement of [3H]PDBu form human PKCgamma in presence of plasma membrane lipid mimetic mixture; method in brief: as §2
[7] = target: T2, Protein kinase C alpha type; assay: Displacement of [3H]PDBu form human PKCalpha in presence of plasma membrane lipid mimetic mixture; method in brief: as §2
[8] = target: T4, Protein kinase C delta type (Homo sapiens, UniProt Q05655); assay: Activation of GFP-tagged PKCdelta expressed in CHO cells assessed as isozyme translocation from cytosol to internal membrane at 10 uM by confocal microscopy; type: cell-based
Method in brief: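 CHO cells in F12-K/10% FBS transiently transfected with GFP-PKCδ, exposed to 10 μM compound; confocal imaging at 488 nm every 30 s after addition; relative localization to plasma, nuclear and internal membranes scored semi-quantitatively (+ marks) over three independent experiments.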
Target sequence in this assay (Q05655 whole entry, looked up): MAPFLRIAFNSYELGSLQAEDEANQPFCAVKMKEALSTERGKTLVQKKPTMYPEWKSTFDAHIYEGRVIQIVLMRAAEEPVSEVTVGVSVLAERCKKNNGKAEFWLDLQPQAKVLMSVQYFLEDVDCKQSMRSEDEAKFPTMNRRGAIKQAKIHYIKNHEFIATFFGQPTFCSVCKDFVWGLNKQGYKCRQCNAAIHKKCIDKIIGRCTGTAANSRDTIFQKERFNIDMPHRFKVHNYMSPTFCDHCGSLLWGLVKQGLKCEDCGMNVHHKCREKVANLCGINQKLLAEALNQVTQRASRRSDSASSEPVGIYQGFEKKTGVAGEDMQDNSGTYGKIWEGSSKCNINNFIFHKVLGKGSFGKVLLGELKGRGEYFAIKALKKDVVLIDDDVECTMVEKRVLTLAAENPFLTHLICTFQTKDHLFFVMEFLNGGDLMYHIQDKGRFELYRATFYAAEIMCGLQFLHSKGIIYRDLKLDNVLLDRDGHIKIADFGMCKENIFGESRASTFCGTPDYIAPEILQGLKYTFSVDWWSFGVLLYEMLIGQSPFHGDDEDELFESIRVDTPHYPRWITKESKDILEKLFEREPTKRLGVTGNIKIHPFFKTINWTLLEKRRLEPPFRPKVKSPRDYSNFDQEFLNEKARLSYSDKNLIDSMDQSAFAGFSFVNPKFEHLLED

[9] = target: T5, Protein kinase C beta type (Homo sapiens, UniProt P05771); assay: Displacement of [3H]PDBu form human PKCbeta in presence of plasma membrane lipid mimetic mixture; method in brief: as §2
[10] = target: T4, Protein kinase C delta type; assay: Displacement of [3H]PDBu form human PKCdelta in presence of phosphatidylserine; method in brief: as §1
Target sequence in this assay (Q05655 whole entry): as the sequence (Q05655 whole entry, looked up) above

[11] = target: T4, Protein kinase C delta type; assay: Displacement of [3H]PDBu form human PKCdelta in presence of plasma membrane lipid mimetic mixture; method in brief: as §2
Target sequence in this assay (Q05655 whole entry): as the sequence (Q05655 whole entry, looked up) above

[12] = target: T5, Protein kinase C beta type; assay: Displacement of [3H]PDBu form human PKCbeta in presence of phosphatidylserine; method in brief: as §1
[13] = target: T3, Protein kinase C epsilon type; assay: Displacement of [3H]PDBu form human PKCepsilon in presence of phosphatidylserine; method in brief: as §1
LNCaP = assay: Induction of apoptosis in human LNCAP cells after 48 hrs by flow cytometry relative to PMA; type: functional, cell-based
Method in brief: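 LNCaP cells in RPMI-1640/10% FBS, plated at ~60% confluency, treated with a concentration series for 48 h alongside 1 μM PMA; stained with YO-PRO-1 (1 μM final, 20 min, 4 °C, dark) then 7-AAD (5 μg/mL final, 10 min) and analyzed by flow cytometry; YO-PRO-1-positive cells taken as apoptotic, % of total; three experiments.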

T5 sequence (P05771 whole entry): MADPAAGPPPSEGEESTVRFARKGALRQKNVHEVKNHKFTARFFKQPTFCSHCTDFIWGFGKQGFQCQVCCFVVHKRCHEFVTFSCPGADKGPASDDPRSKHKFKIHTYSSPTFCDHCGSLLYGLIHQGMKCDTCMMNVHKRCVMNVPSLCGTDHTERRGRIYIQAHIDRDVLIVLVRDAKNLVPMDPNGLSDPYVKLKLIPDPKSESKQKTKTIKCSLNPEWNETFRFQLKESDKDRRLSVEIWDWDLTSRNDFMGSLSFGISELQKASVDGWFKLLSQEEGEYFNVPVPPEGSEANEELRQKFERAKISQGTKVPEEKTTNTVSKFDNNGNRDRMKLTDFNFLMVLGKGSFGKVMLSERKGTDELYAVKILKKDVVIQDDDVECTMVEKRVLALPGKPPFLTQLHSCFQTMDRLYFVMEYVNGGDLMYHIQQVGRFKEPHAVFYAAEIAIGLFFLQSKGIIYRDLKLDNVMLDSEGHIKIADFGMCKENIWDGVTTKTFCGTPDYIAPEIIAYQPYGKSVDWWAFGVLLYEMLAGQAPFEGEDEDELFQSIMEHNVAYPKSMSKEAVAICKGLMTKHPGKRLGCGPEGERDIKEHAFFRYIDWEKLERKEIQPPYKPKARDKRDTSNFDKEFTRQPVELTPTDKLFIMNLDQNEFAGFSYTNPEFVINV

pKi [1] | Activity [2] | pKi [3] | Activity [4] | pKi [5] | pKi [6] | pKi [7] | Activity [8] | pKi [9] | pKi [10] | pKi [11] | pKi [12] | pKi [13] | SMILES | Activity (LNCaP)
7.46 | Active | 7.68 | Active | 7.10 | 7.11 | 6.84 | Active | 7.18 | 7.45 | 7.50 | 7.24 | 6.82 | CC(C)=C1CC(CO)(COC(=O)CCOc2ccc(C#Cc3ccc(C)cc3)cc2)OC1=O (stereo unspecified) | 
7.91 | Active | 7.71 | Active | 7.50 | 7.50 | 7.12 |  | 7.36 | 7.92 | 7.94 | 7.82 | 7.42 | CC(C)=C1CC(CO)(COC(=O)CCCOc2ccc(C#Cc3ccc(C)cc3)cc2)OC1=O (stereo unspecified) | 
7.29 | Active | 7.42 | Active | 6.83 | 6.86 | 6.78 | Active | 7.00 | 7.33 | 7.32 | 7.12 | 6.57 | CC(C)=C1CC(CO)(COC(=O)COc2ccc(C#Cc3ccc(C)cc3)cc2)OC1=O (stereo unspecified) | Active
8.21 | Active | 8.22 | Active | 8.08 | 7.80 | 7.80 |  | 7.90 | 8.27 | 8.56 | 8.39 | 8.00 | CC(C)=C1CC(CO)(COC(=O)c2ccc(C#Cc3ccc(C)cc3)cc2)OC1=O (stereo unspecified) | 
